In ChEMBL document CHEMBL4325827, “Bifidenone: Structure-Activity Relationship and Advanced Preclinical Candidate” (J Med Chem, 2018):

Tests used:
[1] = Plasma concentration in Crl:NU(NCr)-Foxn1 nu mouse xenografted with human NCI-H460 cells at 40 mg/kg, ip injected via vehicle solution measured at 1 hr post injection by LC-MS analysis; assay type: ADME, organism-based; conditions: in vivo
Summary of the method: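 Male Nu/Nu mice, some bearing NCI-H460 or LOX-IMVI xenografts, given a single ip dose at 3 mL/kg. Organic vehicle components were dissolved first, with the aqueous part added gradually. Mice were euthanized at 1 h or 3 h. Cardiac blood was taken into NaEDTA/NaF plasma separator tubes. Quantification used loratadine internal standard against a spiked blank-plasma curve. Tumours were run as duplicate ~200 mg samples homogenized in 3% SDS and extracted twice with ethyl acetate, assuming 1 g tissue = 1 mL.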

[2] = system: SF-295; experiment: Antiproliferative activity against taxane-resistant human SF295 cells after 72 hrs by CellTiter 96 aqueous nonradioactive cell proliferation assay; assay type: functional, cell-based; conditions: SF-295, 72 h
Summary of the method: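 Antiproliferation in cultured tumour cells, at least 3 replicate wells per concentration per experiment. NCI-H460 came from ATCC. M14, NCI/ADR-RES, OVCAR-4, HCT-15, ACHN and SF-295 came from the National Cancer Institute. IC50 reported from single experiments where no SD is given.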

[3] = system: NCI/ADR-RES; experiment: Potency index, ratio of paclitaxel IC50 to compound IC50 for taxane-resistant human NCI/ADR-RES cells after 72 hrs by CellTiter 96 aqueous nonradioactive cell proliferation assay; assay type: functional
[4] = system: UO-31; experiment: Potency index, ratio of paclitaxel IC50 to compound IC50 for taxane-resistant human UO31 cells after 72 hrs by CellTiter 96 aqueous nonradioactive cell proliferation assay; assay type: functional
[5] = system: SF-295; experiment: Potency index, ratio of paclitaxel IC50 to compound IC50 for taxane-resistant human SF295 cells after 72 hrs by CellTiter 96 aqueous nonradioactive cell proliferation assay; assay type: functional
[6] = Toxicity in Crl:NU(NCr)-Foxn1 nu mouse xenografted with human NCI-H460 cells assessed as mortality at 40 mg/kg, ip qd administered for 3 consecutive days followed by 2 days of rest for 3 cycles; assay type: organism-based; conditions: in vivo, 48 h
Summary of the method: (§1)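 Female athymic nude mice bearing subcutaneous xenografts started from cultured human tumor cells. Mice were split into vehicle and treatment groups once tumors reached about 75-200 mm3. Dosing was ip at 5-10 mL/kg in 22% ethanol, 38% PEG400, 40% 20 mM Na citrate pH 5.0. Deaths per group were recorded alongside maximum mean bodyweight loss.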

[7] = Toxicity in Crl:NU(NCr)-Foxn1 nu mouse xenografted with human NCI-H460 cells assessed as mortality at 60 mg/kg, ip qd administered for 3 consecutive days followed by 2 days of rest for 3 cycles; assay type: organism-based; conditions: in vivo, 48 h; summary of the method: as §1
[8] = Toxicity in Crl:NU(NCr)-Foxn1 nu mouse xenografted with human […] cells assessed as mortality at 40 mg/kg, ip qd administered for 3 consecutive days followed by 2 days of rest for 3 cycles; assay type: organism-based; conditions: in vivo, 48 h
Summary of the method: (§2)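 Female athymic nude mice bearing subcutaneous NCI-H522 xenografts started from tumor fragments kept by continuous in vivo passage. Mice were grouped once tumors reached about 75-200 mm3. Dosing was ip at 5-10 mL/kg in 22% ethanol, 38% PEG400, 40% 20 mM Na citrate pH 5.0. Deaths per group were recorded with maximum mean bodyweight loss.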

[9] = Toxicity in Crl:NU(NCr)-Foxn1 nu mouse xenografted with human […] cells assessed as mortality at 60 mg/kg, ip qd administered for 3 consecutive days followed by 2 days of rest for 3 cycles; assay type: organism-based; conditions: in vivo, 48 h; summary of the method: as §2
[10] = Toxicity in Crl:NU(NCr)-Foxn1 nu mouse xenografted with human Calu6 cells assessed as mortality at 50 mg/kg, ip qd administered for 3 consecutive days followed by 2 days of rest for 4 cycles; assay type: organism-based; conditions: in vivo, 48 h; summary of the method: as §1
[11] = Toxicity in Crl:NU(NCr)-Foxn1 nu mouse xenografted with human LOX-IMVI cells assessed as mortality at 40 mg/kg, ip qd administered for 5 consecutive days; assay type: organism-based; conditions: in vivo; summary of the method: as §1
[12] = Toxicity in Crl:NU(NCr)-Foxn1 nu mouse xenografted with human […] cells assessed as maximum body weight loss at 60 mg/kg, ip qd administered for 3 consecutive days followed by 2 days of rest for 3 cycles measured after 3 days post dose relative to control; assay type: organism-based; conditions: in vivo, 72 h
Summary of the method: (§3)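 Female athymic nude mice bearing subcutaneous xenografts, started from cultured cells (NCI-H460, Calu-6, NCI-H69, LOX-IMVI) or from serially passaged tumour fragments (NCI-H522). Mice were grouped into vehicle and treatment arms at tumour volumes of about 75-200 mm3. Dosing was ip at 5-10 mL/kg in 22% ethanol, 38% PEG400, 40% 20 mM Na citrate pH 5.0. Caliper volumes were taken as (length × width2)/2. Treated and control delta weights were median tumour weight minus staging-day median.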

[13] = Toxicity in Crl:NU(NCr)-Foxn1 nu mouse xenografted with human Calu6 cells assessed as maximum body weight loss at 50 mg/kg, ip qd administered for 3 consecutive days followed by 2 days of rest for 4 cycles measured after 17 days post dose relative to control; assay type: organism-based; conditions: in vivo, 408 h; summary of the method: as §3
[14] = Toxicity in Crl:NU(NCr)-Foxn1 nu mouse xenografted with human NCI-H69 cells assessed as maximum body weight loss at 60 mg/kg, ip dosed on day 1 followed by 4 days rest and subsequently dosed at 60 mg/kg, ip qd administered for 3 consecutive days followed by 2 days of rest for 2 cycles measured after 3 days post dose relative to control; assay type: organism-based; conditions: in vivo, 72 h; summary of the method: as §3
[15] = system: NCI-H460; experiment: Antitumor activity against human NCI-H460 cells xenografted in Crl:NU(NCr)-Foxn1 nu mouse assessed as tumor growth inhibition at 40 mg/kg, ip qd administered for 3 consecutive days followed by 2 days of rest for 3 cycles relative to control; assay type: functional; conditions: 48 h, read-out: TGI; summary of the method: as §3
[16] = system: NCI-H460; experiment: Antitumor activity against human NCI-H460 cells xenografted in Crl:NU(NCr)-Foxn1 nu mouse assessed as tumor growth inhibition at 60 mg/kg, ip qd administered for 3 consecutive days followed by 2 days of rest for 3 cycles relative to control; assay type: functional; conditions: 48 h, read-out: TGI; summary of the method: as §3
[17] = system: NCI-H522; experiment: Antitumor activity against human NCI-H522 cells xenografted in Crl:NU(NCr)-Foxn1 nu mouse assessed as tumor growth inhibition at 50 mg/kg, ip qd administered for 3 consecutive days followed by 2 days of rest for 3 cycles relative to control; assay type: functional; conditions: 48 h, read-out: TGI; summary of the method: as §3
[18] = system: Calu-6; experiment: (§4) Antitumor activity against human Calu6 cells xenografted in Crl:NU(NCr)-Foxn1 nu mouse assessed as tumor growth inhibition at 50 mg/kg, ip qd administered for 3 consecutive days followed by 2 days of rest for 4 cycles relative to control; assay type: functional; conditions: Calu-6, ip, 48 h, read-out: TGI; summary of the method: as §3
[19] = system: Calu-6; experiment: (§5) Antitumor activity against human Calu6 cells xenografted in Crl:NU(NCr)-Foxn1 nu mouse assessed as tumor growth inhibition at 60 mg/kg, ip qd administered for 3 consecutive days followed by 2 days of rest for 4 cycles relative to control; assay type: functional; conditions: Calu-6, ip, 48 h, read-out: TGI; summary of the method: as §3
[20] = system: NCI-H69; experiment: as §5, with “NCI-H69” for “Calu6”, “inhibition at 60 mg/kg, ip dosed on day 1 followed by 4 days rest and subsequently dosed” for “inhibition”, “2” for “4”; assay type: functional; conditions: read-out: TGI; summary of the method: as §3
[21] = system: NCI-H69; experiment: as §4, with “NCI-H69” for “Calu6”, “70 mg/kg, ip dosed on day 1 followed by 4 days rest and subsequently dosed at 70” for “50”, “2” for “4”; assay type: functional; conditions: read-out: TGI; summary of the method: as §3

## C=CC[C@H]1C[C@]2([C@H](C)Cc3cc(O)c(OC)cc3F)OCOC2=CC1=O
[1]
  Drug uptake: Active
[2]
  IC50: 9.6 nM
[3]
  Ratio IC50: >1000
[4]
  Ratio IC50: 34
[5]
  Ratio IC50: 6
[6]
  Activity: Toxic
[7]
  Activity: Non-Toxic
[8]
  Activity: Non-Toxic
[9]
  Activity: Non-Toxic
[10]
  Activity: Non-Toxic
[11]
  Activity: Non-Toxic
[12]
  Activity: 9%
[13]
  Activity: 4%
[14]
  Activity: 6%
[15]
  inhibition in vivo at 40 mg/kg: 71%
[16]
  inhibition in vivo at 60 mg/kg: 67%
[17]
  inhibition in vivo at 50 mg/kg: 69%
[18]
  inhibition in vivo at 50 mg/kg: 76%
[19]
  inhibition in vivo at 60 mg/kg: 63%
[20]
  inhibition in vivo at 60 mg/kg: 77%
[21]
  inhibition in vivo at 70 mg/kg: 84%
